pEC50: −log10 of the molar value. Activity calls are given as the source filed them. No cut-off for these calls is given here.

The species entered for test [1] is Cavia porcellus. Briefly: Compound was evaluated for its activity in vitro with use of isolated guinea pig tracheal spiral strips in the presence of L-cysteine (3 mM). Type of test: functional. The following applies: Trachea. The essentials:
(§1)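 Guinea pig tracheal strips held at 2 g resting tension and stabilized 60 min, with bath fluid changed every 15 min. Contraction to carbachol 30 μM, wash, then restabilized 60 min. Cumulative agonist concentration-response curves were run, with responses expressed as % of carbachol maximum. L-cysteine 3 mM or L-serine borate 45 mM was preincubated 30 min. EC50 was derived by linear regression, and significance by paired t test (p<0.05).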

For test [2], the species on record is Cavia porcellus. Kind of test: Compound was evaluated for its activity in vitro with use of isolated guinea pig tracheal spiral strips in the presence (control ). Type of test: functional. The following applies: Trachea. Summed up: as §1
The species entered for test [3] is Cavia porcellus. Briefly: Compound was evaluated for its activity in vitro with use of isolated guinea pig tracheal spiral strips in the presence (control ); Not active. Type of test: functional, Trachea. Summed up:
as §1

Test [4] is filed under the species Cavia porcellus. Briefly: Compound was tested for inhibition of LTE4 (8 nM)-induced contraction of isolated guinea pig trachea at 10 mM concentration. It counts as functional. The settings on record: in the assay text read “10 µM” for “10 mM”. The essentials: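 Isolated guinea pig trachea contracted with LTE4 8 nM. Analogue present in the bath, and inhibition of the LTE4 contraction expressed as percent.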

The species named for test [5] is Cavia porcellus. Kind of test: Compound was evaluated for its activity in vitro with use of isolated guinea pig tracheal spiral strips in the presence of L-serine borate (45 mM). It counts as functional. The following applies: Trachea. The essentials: as §1
The species entered for test [6] is Cavia porcellus. Kind of test: Compound was tested for FPL-55712 sensitivity in the absence of metabolic inhibitors; No sensitivity. It counts as functional, organism-based. Summed up:
(§2)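 Guinea pig tracheal strips at 2 g resting tension, stabilized 60 min, carbachol (30 μM) reference contraction, restabilized 60 min. FPL-55712 10 μM was preincubated 30 min before cumulative agonist curves, without metabolic inhibitors. EC50 values were compared with and without antagonist by Student's paired t test (p<0.05). Kb was obtained by the Furchgott method.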

Test [7] is filed under the species Cavia porcellus. Briefly: Compound was tested for FPL-55712 sensitivity in the absence of metabolic inhibitors; Yes. Type of test: functional, organism-based. The essentials:
as §2

One may read the pEC50 as the negative decadic logarithm of the EC50, by convention in mol/L. For the molecule `CCCCC/C=C\C\C=C/C=C/C=C/[C@@H](SC[C@H](N)C(=O)NCC(=O)O)[C@@H](O)CCCC(=O)O` [LEUKOTRIENE D4], the negative-log EC50 (pEC50) in the test listed under Cavia porcellus [1] is 9.29; in the test filed under Cavia porcellus [2], 8.41. The matching figures for `CCCCCCCc1ccc(C/C=C\[C@@H](SC[C@H](N)C(=O)NCC(=O)O)[C@@H](O)CCCC(=O)O)cc1`: 6.60 and 5.57. As usually defined, the Inhibition is the drop in the measured response relative to a control, in per cent. The low end stands for a weak effect, the high end for a strong effect. On to `CCCCCCOc1cccc(C/C=C/[C@H](SC[C@H](N)C(=O)NCC(=O)O)[C@H](O)CCCC(=O)O)c1`, for which, in the test filed under Cavia porcellus [3], the EC50 result is on record as “Not Active”. The same molecule gave an Inhibition in the test filed under Cavia porcellus [4] of 24%. For `CCCCCCOc1ccccc1C/C=C/[C@H](SC[C@H](N)C(=O)NCC(=O)O)[C@H](O)CCCC(=O)O`, in that order: “Not Active” and 18%. Consider `CCCCCCCc1ccccc1C/C=C/[C@H](SC[C@H](N)C(=O)NCC(=O)O)[C@H](O)CCCC(=O)O`, for which the pEC50 in the test listed under Cavia porcellus [1] was 5.73. In the case of `CCCCCCCc1cccc(C/C=C/[C@H](SCC(N)C(=O)O)[C@H](O)CCCC(=O)O)c1` (some centres not stated), the pEC50 in the test filed under Cavia porcellus [2] was 5.32. For `CCCCCCCc1ccc(C/C=C/[C@H](SCC(NC(=O)CCC(N)C(=O)O)C(=O)NCC(=O)O)[C@H](O)CCCC(=O)O)cc1` (some centres not stated), the figures for the pEC50 in the test filed under Cavia porcellus [5] and in the test filed under Cavia porcellus [2] were 7.13 and 6.24, respectively.

In the case of `CCCCCCOc1ccc(C/C=C/[C@H](SCC(NC(=O)CCC(N)C(=O)O)C(=O)NCC(=O)O)[C@H](O)CCCC(=O)O)cc1` (some centres not stated), the results for the pEC50 in the test filed under Cavia porcellus [5] and in the test listed under Cavia porcellus [2] were 6.59 and 5.89, respectively. Besides, the Sensitivity result in the test listed under Cavia porcellus [6] was “No sensitivity”. Turning to `CCCCC/C=C/c1cccc(C/C=C/[C@H](SC[C@H](N)C(=O)NCC(=O)O)[C@H](O)CCCC(=O)O)c1`, the negative-log EC50 (pEC50) in the test filed under Cavia porcellus [2] is 4.89.

Consider `CCCCCCCc1cccc(C/C=C/[C@H](SCC(NC(=O)CCC(N)C(=O)O)C(=O)NCC(=O)O)[C@H](O)CCCC(=O)O)c1` (some centres not stated), for which the pEC50 in the test listed under Cavia porcellus [5] was 6.35; in the test listed under Cavia porcellus [2], 5.87.

As to `CCCCC/C=C/c1ccc(C/C=C/[C@H](SCC(NC(=O)CCC(N)C(=O)O)C(=O)NCC(=O)O)[C@H](O)CCCC(=O)O)cc1` (some centres not stated), the pEC50 in the test listed under Cavia porcellus [5] was 6.35; in the test listed under Cavia porcellus [2] it was 5.42. For the molecule `CCCCCCOc1ccc(C/C=C/[C@H](SC[C@H](N)C(=O)NCC(=O)O)[C@H](O)CCCC(=O)O)cc1`, the Sensitivity entry in the test listed under Cavia porcellus [7] was “Active”. The same molecule gave a negative-log EC50 (pEC50) in the test filed under Cavia porcellus [2] of 5.04. With `CCCCCCCc1ccccc1C/C=C/[C@H](SCC(NC(=O)CCC(N)C(=O)O)C(=O)NCC(=O)O)[C@H](O)CCCC(=O)O` (some centres not stated), the values for the negative-log EC50 (pEC50) in the test filed under Cavia porcellus [5] and in the test listed under Cavia porcellus [2] were 4.74 and 4.73, respectively.

`CCCCCCCc1ccc(C/C=C/[C@H](SCC(N)C(=O)O)[C@H](O)CCCC(=O)O)cc1` (some centres not stated) had a pEC50 in the test filed under Cavia porcellus [2] of 5.77. As for `CCCCCCCc1ccccc1C/C=C/[C@H](SCC(N)C(=O)O)[C@H](O)CCCC(=O)O` (some centres not stated), the Inhibition in the test listed under Cavia porcellus [4] was determined as 28%. On to `CCCCCCCc1cccc(C/C=C/[C@H](SC[C@H](N)C(=O)NCC(=O)O)[C@H](O)CCCC(=O)O)c1`, for which the negative-log EC50 (pEC50) in the test listed under Cavia porcellus [1] was 5.32.

The values are drawn from ChEMBL document CHEMBL1123519, “Chemically stable homocinnamyl analogues of the leukotrienes: synthesis and preliminary biological evaluation” (J Med Chem, 1986).
